Shown are actives, neighbours in structure and some others; about 2.2% of the full set was active somewhere.
PPC-1+TRAIL kill = compounds killing PPC-1 cancer cells with TRAIL present, primary screen, TRAIL potentiator project, ATPLite luminescence, uHTS; PPC-1 cells + TRAIL, ATPLite viability luminescence; cell killing (% activity), % at 4 µM or 5 µM; hit rate 0.41% among 220,000;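 active means cell killing above 50% in the first pass at 4 µM, then a duplicate retest at 5 µM averaging 50% or more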;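 further: plate controls were cells with TRAIL plus DMSO for no effect and medium-only wells lacking cells for full effect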
FLuc inh counter = firefly luciferase enzyme inhibitors, primary screen, artefact control for luciferase-based inhibitor screens, biochemical, luminescence, ATPLite | Luciferin 4-monooxygenase (Photinus pyralis), P08659 | inhibition, % at 10 µM | 10 min | hit rate 1.5% among 200,000;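 active means inhibition above about 50% when tested at 10 µM, limit read from the data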
Target sequence (P08659 whole entry, looked up): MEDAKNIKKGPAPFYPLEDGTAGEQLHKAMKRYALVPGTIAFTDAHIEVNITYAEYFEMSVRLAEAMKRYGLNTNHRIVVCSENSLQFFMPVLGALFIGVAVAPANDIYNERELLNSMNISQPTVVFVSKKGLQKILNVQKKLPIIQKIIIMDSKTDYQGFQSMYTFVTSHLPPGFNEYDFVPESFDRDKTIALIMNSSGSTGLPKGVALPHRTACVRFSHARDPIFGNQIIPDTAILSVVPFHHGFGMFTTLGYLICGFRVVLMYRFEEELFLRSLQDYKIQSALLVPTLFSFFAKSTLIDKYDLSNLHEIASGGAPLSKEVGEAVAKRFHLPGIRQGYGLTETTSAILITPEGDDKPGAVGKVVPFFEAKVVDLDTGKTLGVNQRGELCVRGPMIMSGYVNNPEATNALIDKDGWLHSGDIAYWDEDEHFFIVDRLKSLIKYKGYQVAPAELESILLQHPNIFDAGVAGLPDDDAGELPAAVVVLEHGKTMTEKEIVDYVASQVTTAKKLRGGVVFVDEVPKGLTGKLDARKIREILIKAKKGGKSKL
APP 5'UTR act = activators of APP 5'UTR luciferase reporter, primary screen, SH-SY5Y cells; SH-SY5Y APP 5'UTR luciferase reporter, luminescence; zero percent = DMSO vehicle wells; activation, % at 2 µM; hit rate 1% among 190,000;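 active means activation above a set limit, based on mean plus 3 SD of controls, cut at about 140% in these data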
NF-kB neuron act = activators of NF-kB expression in neurons, primary screen, cell-based, HTS. human neuronal cells, NF-kB reporter expression; active compounds read high. fold change at 12.5 µM. hit rate 1.6% among 190,000; in the data active means fold change above about 3.3
FLuc stim CS = FLuc activators, initial screening, artefact control for FLuc-dependent activation tests, biochemical, ATPlite luminescence; Luciferin 4-monooxygenase (Photinus pyralis), P08659; ATPlite luciferase biochemical, 10 min; 0 = ATP-free wells, 1 = DMSO control; activation factor at 10 µM; 200,000 tested, under 10 active;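 active means luciferase activation factor, scaled between plate controls, of at least 2 with compound at 10 µM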
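System: cell-free luciferase reagent; medium: PBS as buffer for the ATP substrate; doses: test compounds dosed from 2 mM stocks in 100% DMSO; incubation: 10 min, room temperature; measured by: luminescence from luciferase reaction; read-out: luciferase activation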
C8 TRAIL sens = viability loss with TRAIL in NB7+C8 cells, primary screen, TRAIL sensitizer project, cell-based, ATPlite luminescence; inhibition (viability loss, TRAIL sensitization), % at 10 µM; hit rate 1% among 360,000;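 active means compounds causing at least 50% loss of cell viability in the single-dose screen, relative to plate controls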
PPC1 cytotox = cytotoxicity in PPC-1 cells, confirmation, cytotoxicity control for TRAIL apoptosis potentiator project, cell-based, ATP content luminescence. PPC-1 viability, ATPlite luminescence, overnight. shares compounds with PPC-1+TRAIL kill. cytotoxicity, % at 5 µM. AID 1447, 2008. hit rate 50% among 1,200;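 active means reconfirmed compounds whose average cytotoxicity reaches 50% or more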;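 further: 0% = DMSO-treated cells and 100% = wells holding medium but no cells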
Active calls of the source: *; . = not tested or not shown.

SMILES | PPC-1+TRAIL kill | FLuc inh counter | APP 5'UTR act | NF-kB neuron act | FLuc stim CS | C8 TRAIL sens | PPC1 cytotox
Cc1ccc(/C=C/C(=O)C2C(=O)c3ccccc3C2=O)cc1 | 94.8* | 97.3* | 57.5 | 2.37 | 0 | 85.1* | 94.1*
Cc1cc(C(=O)CN2C(=O)c3ccccc3S2(=O)=O)c(C)n1CC1CCCO1 (stereo not given) | 86.0* | 42.3 | -86.0 | 0.32 | 0.6 | 82.5* | 85.2*
COc1ccc2oc3cc(NCCN(C)C)ccc3c(=O)c2c1 | . | . | . | . | . | 23.1 | .
O=C(Nc1nnc(-c2ccco2)s1)C1CC1 | 18.2 | -0.4 | 16.0 | 1.99 | 1 | 5.5 | .
COC(=O)c1cccc(NC(=O)/C=C/c2cccc([N+](=O)[O-])c2)c1 | 25.8 | 4.7 | 20.4 | 1 | 1 | 14.6 | .
O=C(Nc1nc2cc3c(cc2s1)OCCO3)c1ccncc1 | 38.1 | 75.6* | 153.4* | 3.23 | 0.2 | 38.7 | 43.7
Cc1ccc2nc(-c3ccc4c(c3)OCCO4)cn2c1 | 92.7* | . | . | . | . | 92.2* | 92.2*
COc1ccc(Cc2nnc(SC)n2-c2ccc(F)cc2)cc1OC | . | . | . | . | . | -28.3 | .
CC(C)C1C(=O)N(Cc2cn(CCC3OCCO3)nn2)CCS(=O)(=O)N1Cc1ccc(-c2ccc(F)cc2Cl)cc1 (stereo not given) | . | . | . | . | . | -14.0 | .
CSc1cc(C)n(-c2ccccc2)c(=S)c1C(C)=O | -5.0 | -6.1 | -7.4 | 1.11 | 1.1 | 19.6 | -6.0
CCOC(=O)[C@]12CCC=C1N(Cc1cccc3ccccc13)C(=O)[C@H](CC(=O)NCC1CCCCC1)C2 | . | . | . | . | . | 15.9 | .
Cc1ccc(-n2nc(C)c3c(-c4cccs4)c(C#N)c(N)nc32)cc1 | 18.3 | -1.6 | 3.9 | 0.86 | 1 | 8.7 | .
CN1OC[C@@H]2CN(C(=O)NC3CCCCC3)[C@H](c3ccc(N4CCCCC4)cc3)C[C@@H]21 | . | . | . | . | . | -1.4 | .
COc1ccc(-c2nc(-c3cccs3)no2)cc1 | 45.5 | . | . | . | . | 62.5* | 42.0
CCOC(=O)Nc1ccc(S(=O)(=O)NCCCN2CCOCC2)cc1 | 8.9 | -6.1 | -2.3 | 1 | 1.1 | -1.0 | 5.8
Cc1ccc2c(c1)C1CN(C)CCC1N2C(=O)COc1ccc(N(C)C(=O)C(C)(C)C)cc1 (stereo not given) | -6.8 | -6.5 | -15.4 | 1 | 1.1 | -3.5 | .
Cc1nc(C(F)(F)F)ccc1C(=O)N1CCC1(C)C(=O)NS(=O)(=O)c1ccc(C#N)cc1 (stereo not given) | . | . | . | . | . | -1.3 | .
Cc1cc(/C=N/NC(=O)C(O)(c2ccccc2)c2ccccc2)c(C)n1-c1ccccc1 | 17.9 | -0.7 | 5.6 | 0.81 | 1 | -3.8 | .
CC(C)NC(=O)N[C@H]1CC[C@H](CC(=O)NCc2ccc(Oc3ccccc3)cc2)O[C@@H]1CO | . | . | . | . | . | -12.1 | .
Cc1cccc(NS(=O)(=O)c2cc(C(=O)N3CCc4ccccc4C3)ccc2Cl)c1C | 3.0 | -9.3 | -9.3 | 0.37 | 1.1 | 2.5 | 3.3
COCCNc1nc(Nc2ccc(Cl)cc2F)c2sccc2n1 | . | . | . | . | . | -0.5 | .
O=c1c(O)c(-c2cccs2)oc2ccc(Cl)cc12 | 2.1 | -2.9 | -5.7 | 1.13 | 1 | 10.6 | 6.0
CCOc1cc(/C=N/Nc2cc(C)nc(-n3nc(C)cc3C)n2)ccc1O | 57.5* | . | . | . | . | 14.5 | 54.2*
COc1ccccc1-c1nc(-c2ccccn2)no1 | 63.3* | 87.8* | 98.3 | 2.46 | 0.1 | 73.2* | 63.3*
CC(=O)Nc1ccc(C(=O)OCC(=O)c2cccc([N+](=O)[O-])c2)cc1 | 14.6 | -10.1 | 4.2 | 1.12 | 1.1 | 1.1 | .
O=c1oc(/C=C/c2ccccc2)nc2sc3c(c12)CCC3 | 8.0 | 42.0 | 8.8 | 1.99 | 0.6 | 7.8 | -0.9
COc1ccc(O)c(C(=O)CC(=O)c2ccc(F)cc2)c1 | 79.5* | 20.6 | 149.3* | 2.29 | 0.8 | 80.1* | 75.4*
CC(C)(C)c1ccc(C(=O)N/N=C/c2ccccn2)cc1 | . | . | . | . | . | 24.5 | .
CC(C)(C)N1C(=O)c2ccccc2NC(=O)C1C(=O)NCCc1ccccc1 (stereo not given) | . | . | . | . | . | -1.5 | .
